{"source": "paper PMC5469400", "about": "(Drug Metabolism and Disposition, 2017)", "key": {"[1]": {"tested_on": "primary hepatocyte–Kupffer cell cocultures", "experiment": "WST-1 cell viability in the LiverChip, repeat dosing", "type": "cell-based", "conditions": "Homo sapiens, read-out: IC50 (cell viability, WST-1)", "method_in_brief": "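Perfused LiverChip cocultures of cryopreserved primary human hepatocytes and Kupffer cells (10:1, 600,000 cells/well; post-thaw viability >85%). Test compound in DMSO (0.5% v/v final) dosed from day 5. Medium and fresh compound replaced every 48 h. Viability measured by WST-1; mean of two replicates.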"}, "[2]": {"tested_on": "proteins in hepatocyte-Kupffer cell coculture medium", "experiment": "Shotgun proteomics of secreted proteins, spectral counting", "type": "cell-based, human", "conditions": "440 μM DCF", "method_in_brief": "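Perfused hepatocyte–Kupffer cell coculture medium was collected from control and 440 μM test compound cultures on days 5 and 7 and depleted of albumin. Proteins were taken up in 8 M urea/50 mM ABC with ProteaseMAX, reduced with DTT (56°C, 30 min) and alkylated with IAA (30 min, room temperature, dark). Fractions were cleaned on C18, analysed by shotgun LC-MS/MS and quantified by spectral counting.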"}, "[3]": {"tested_on": "coculture of hepatocytes and Kupffer cells (10:1)", "experiment": "Extrapolation of in vitro DCF clearance to predicted hepatic clearance", "type": "in vitro ADME, human"}, "[4]": {"experiment": "DCF clearance / PK in the LiverChip, one-compartment model", "type": "in vitro ADME", "conditions": "human"}, "[5]": {"conditions": "wells in the absence of cells, concentration monitored over 24 hours"}, "[6]": {"tested_on": "bile acid production in 3D liver coculture", "experiment": "Bile acids in culture medium by LC-MS", "type": "cell-based, human", "conditions": "for level of GCA after 48 h / level of cholic acid after 48 h / level of glycochenodeoxycholic acid 3-glucuronide after 48 h / level of glycochenodeoxycholic acid after 48 h / level of taurocholic acid after 48 h: 0 μM DCF = 100, relative EIC", "method_in_brief": "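Perfused LiverChip cocultures of cryopreserved primary human hepatocytes and Kupffer cells (10:1, 600,000 cells/well) in WEM with 100 nM hydrocortisone. Test compound in DMSO (0.5% v/v final) or LPS 1 µg/ml added from day 5, refreshed at 48 h medium changes. d5-GCA internal standard added before extraction. Bile acids in medium at 48 h by accurate MS peak area (EIC%) relative to vehicle = 100. Mean of two technical replicates.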"}, "[7]": {"tested_on": "primary human hepatocyte and Kupffer cell cocultures", "experiment": "LDH release in the LiverChip", "type": "cell-based", "method_in_brief": "(§1)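 Cryopreserved primary human hepatocytes and Kupffer cells (10:1, 600,000 cells/well) were cocultured in perfused LiverChip scaffolds (1.0 µl/s), with hydrocortisone-containing (100 nM) WEM from day 3. Test compound in DMSO (0.5% v/v final) was given from day 5 and redosed at each 48-hour medium change, ±LPS 1 µg/ml. Medium was sampled 48 hours after each dose for albumin (ELISA) and LDH activity; n = 3, S.D.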"}, "[8]": {"tested_on": "acute phase proteins (APPs)", "experiment": "iTRAQ 8plex quantitation of acute phase proteins in conditioned medium", "type": "cell-based, human", "conditions": "day 7; normalized to untreated control; drug 440 μM DCF, LPS 1 µg/ml", "method_in_brief": "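Day 7 conditioned medium from perfused human hepatocyte–Kupffer cell cocultures treated with test compound (440 μM), LPS (1 µg/ml) or both. Albumin depleted; 100 μg protein reduced (2 mM TCEP, 37°C, 30 min), blocked (10 mM MMTS, 1 h) and trypsin-digested (1:40 w/w, 37°C overnight). Peptides iTRAQ-8plex labelled (3 h, RT), then C18-cleaned. Values are ln2 ratios versus untreated control (combined treatment versus LPS).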"}, "[9]": {"conditions": "cited from earlier work"}, "[10]": {"tested_on": "primary human hepatocyte and Kupffer cell cocultures", "experiment": "Albumin secretion", "type": "cell-based", "conditions": "high DCF concentrations (>50×), measured 48 hours after each dose", "method_in_brief": "as §1"}}}
{"compound": "O=C(O)Cc1ccccc1Nc1c(Cl)cccc1Cl", "note": "[DCF, diclofenac]", "values": [{"measurement": "IC50", "setting": "[1]", "result": 227, "unit": "µM"}, {"measurement": "number of proteins different between control and DCF-treated samples", "setting": "[2]; day 5", "result": 13, "unit": "proteins"}, {"measurement": "number of additional proteins elevated, not identified in the control", "setting": "[2]; day 7", "result": 68, "unit": "proteins"}, {"measurement": "underprediction of predicted CLh versus in vivo plasma clearance", "setting": "[3]", "result": "< 7", "unit": "fold"}, {"measurement": "half-life at 4.4 µM", "setting": "[4]", "result": 14.6, "unit": "h"}, {"measurement": "binding to the LiverChip components", "setting": "[5]", "result": "no detectable binding"}, {"measurement": "DCF-induced toxicity as assessed by suppression of GCA production", "setting": "[6]; 0, 44, 110, 220 and 440 µM DCF", "result": "continuous dose-response relationship"}, {"measurement": "level of GCA after 48 h", "setting": "[6]; 110 μM DCF", "result": 57, "unit": "%"}, {"measurement": "level of cholic acid after 48 h", "setting": "[6]; 110 μM DCF", "result": 66, "unit": "%"}, {"measurement": "level of glycochenodeoxycholic acid 3-glucuronide after 48 h", "setting": "[6]; 110 μM DCF", "result": 69, "unit": "%"}, {"measurement": "level of glycochenodeoxycholic acid after 48 h", "setting": "[6]; 110 μM DCF", "result": 50, "unit": "%"}, {"measurement": "level of taurocholic acid after 48 h", "setting": "[6]; 110 μM DCF", "result": 77, "unit": "%"}, {"measurement": "level of GCA after 48 h", "setting": "[6]; 440 μM DCF", "result": 2, "unit": "%"}, {"measurement": "level of cholic acid after 48 h", "setting": "[6]; 440 μM DCF", "result": 12, "unit": "%"}, {"measurement": "level of glycochenodeoxycholic acid 3-glucuronide after 48 h", "setting": "[6]; 440 μM DCF", "result": 14, "unit": "%"}, {"measurement": "level of glycochenodeoxycholic acid after 48 h", "setting": "[6]; 440 μM DCF", "result": 15, "unit": "%"}, {"measurement": "level of taurocholic acid after 48 h", "setting": "[6]; 440 μM DCF", "result": 10, "unit": "%"}, {"measurement": "LDH release", "setting": "[7]; high DCF concentrations (>50×), measured 48 hours after each dose", "result": "became more pronounced after the second dose"}, {"measurement": "ln2 iTRAQ value, Haptoglobin", "setting": "[8]", "result": 0.5}, {"measurement": "ln2 iTRAQ value, α1 antiproteinase", "setting": "[8]", "result": 1.0}, {"measurement": "ln2 iTRAQ value, α2 macroglobulin", "setting": "[8]", "result": "−1.0"}, {"measurement": "in vivo plasma clearance", "setting": "[9]; human, ref http://www.capkr.man.ac.uk", "result": 3.8, "unit": "ml/min per kilogram"}, {"measurement": "Cmax", "setting": "[9]; recommended dose of DCF in humans", "result": 4.4, "unit": "µM"}, {"measurement": "albumin secretion", "setting": "[10]", "result": "declined after a single dose"}]}
{"compound": "lipopolysaccharide [LPS]", "values": [{"measurement": "effect of LPS together with DCF on drug toxicity (bile acid production)", "setting": "[6]; LPS alone, DCF, LPS plus DCF", "result": "synergistic effect"}, {"measurement": "effect of LPS codosing on toxicity profile of DCF", "setting": "[7]; gross markers of functionality and cell death, LPS 1 µg/ml", "result": "does not significantly change the toxicity profile"}, {"measurement": "ln2 iTRAQ value, Amyloid β A4 protein isoform b", "setting": "[8]", "result": "−1.7"}, {"measurement": "ln2 iTRAQ value, Angiotensinogen", "setting": "[8]", "result": 3.7}, {"measurement": "ln2 iTRAQ value, Ceruloplasmin", "setting": "[8]", "result": 3.8}, {"measurement": "ln2 iTRAQ value, Complement component C3", "setting": "[8]", "result": 5.1}, {"measurement": "ln2 iTRAQ value, Haptoglobin", "setting": "[8]", "result": 3.8}, {"measurement": "ln2 iTRAQ value, Hypothetical protein", "setting": "[8]", "result": 3.9}, {"measurement": "ln2 iTRAQ value, Leucine-rich α2-glycoprotein", "setting": "[8]", "result": 2.8}, {"measurement": "ln2 iTRAQ value, Liver carboxylesterase 1 isoform a", "setting": "[8]", "result": 2.4}, {"measurement": "ln2 iTRAQ value, Retinol binding protein 4", "setting": "[8]", "result": 5.0}, {"measurement": "ln2 iTRAQ value, Serum albumin", "setting": "[8]", "result": 3.9}, {"measurement": "ln2 iTRAQ value, Transferrin", "setting": "[8]", "result": 3.0}, {"measurement": "ln2 iTRAQ value, Transthyretin", "setting": "[8]", "result": 1.3}, {"measurement": "ln2 iTRAQ value, Vitamin D binding protein", "setting": "[8]", "result": 2.1}, {"measurement": "ln2 iTRAQ value, α1-acid glycoprotein 1", "setting": "[8]", "result": 7.0}, {"measurement": "ln2 iTRAQ value, α1-acid glycoprotein 2", "setting": "[8]", "result": 5.0}, {"measurement": "ln2 iTRAQ value, α1-antitrypsin", "setting": "[8]", "result": 4.2}, {"measurement": "ln2 iTRAQ value, α1 antiproteinase", "setting": "[8]", "result": 4.2}, {"measurement": "ln2 iTRAQ value, α2-HS glycoprotein", "setting": "[8]", "result": 1.5}]}
